≈ marks a conversion by molar mass, not a printed value.
How the values were obtained:
Assay type in all cases: functional
Streptococcus pneumoniae [1] = assay: Antimicrobial activity against penicillin-resistant Streptococcus pneumoniae clinical isolate after 18 to 22 hrs by broth microdilution method in presence of beta-lactamase inhibitor Tazobactam
Summary of the method: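 CLSI broth microdilution in Mueller-Hinton II broth with 5% lysed horse blood. Antibiotic in serial dilution with the β-lactamase inhibitor held at a constant 4 μg/ml. Inoculum 10^5 CFU/ml. Incubated 18 to 22 h at 35°C in ambient air. MIC is the lowest concentration with no growth visible to the eye.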

Enterococcus hirae = assay: Antimicrobial activity against Enterococcus hirae clinical isolate after 18 to 22 hrs by broth microdilution method in presence of beta-lactamase inhibitor Tazobactam
Summary of the method: (§1)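 Piperacillin-tazobactam was tested by CLSI broth microdilution in Mueller-Hinton II broth against clinical isolates. Inoculum was 10^5 CFU/ml, with 18 to 22 h incubation at 35°C in ambient air. MIC was read as the lowest concentration completely inhibiting visible growth.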

Streptococcus pneumoniae [2] = assay: Antimicrobial activity against penicillin-intermediate Streptococcus pneumoniae clinical isolate after 18 to 22 hrs by broth microdilution method in presence of beta-lactamase inhibitor BLI-489
Summary of the method: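 Streptococci were tested by CLSI broth microdilution in Mueller-Hinton II broth plus 5% lysed horse blood. Piperacillin was serially diluted with BLI-489 fixed at a constant 4 μg/ml. Inoculum was 10^5 CFU/ml, with 18 to 22 h at 35°C in ambient air. MIC was the lowest concentration completely inhibiting growth by eye.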

Serratia marcescens [3] = assay: Antimicrobial activity against Serratia marcescens clinical isolate after 18 to 22 hrs by broth microdilution method in presence of beta-lactamase inhibitor BLI-489
Summary of the method: (§2)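 CLSI broth microdilution in Mueller-Hinton II broth. Serial dilutions of piperacillin were tested with BLI-489 held at a constant 4 μg/ml. Inoculum was 10^5 CFU/ml. Plates were incubated 18 to 22 h at 35°C in ambient air. MIC was the lowest concentration giving complete growth inhibition by unaided eye.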

Streptococcus pyogenes [4] = assay: Antimicrobial activity against Streptococcus pyogenes clinical isolate after 18 to 22 hrs by broth microdilution method in presence of beta-lactamase inhibitor Tazobactam
Summary of the method: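 Streptococcal isolates were tested with piperacillin-tazobactam by CLSI broth microdilution in Mueller-Hinton II broth supplemented with 5% lysed horse blood. Inoculum was 10^5 CFU/ml, incubated 18 to 22 h at 35°C in ambient air. Visual endpoint: lowest concentration with complete inhibition.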

[5] = test system: Haemophilus parainfluenzae; assay: Antimicrobial activity against Haemophilus parainfluenzae clinical isolate after 18 to 22 hrs by broth microdilution method in presence of beta-lactamase inhibitor Tazobactam
Summary of the method: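 […] was used for CLSI broth microdilution with piperacillin-tazobactam. Inoculum was 10^5 CFU/ml, incubated 18 to 22 h at 35°C in ambient air. MIC was the lowest concentration with no growth visible to the unaided eye.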

Staphylococcus aureus [6] = assay: Antimicrobial activity against methicillin-susceptible Staphylococcus aureus clinical isolate after 18 to 22 hrs by broth microdilution method in presence of beta-lactamase inhibitor Tazobactam
Summary of the method: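 CLSI broth microdilution of piperacillin-tazobactam in Mueller-Hinton II broth with serial dilutions. Inoculum was 10^5 CFU/ml. Incubation was 18 to 22 h at 35°C in ambient air. MIC was read as the lowest concentration giving complete inhibition of growth visible to the unaided eye.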

Streptococcus pyogenes [7] = assay: Antimicrobial activity against Streptococcus pyogenes clinical isolate after 18 to 22 hrs by broth microdilution method in presence of beta-lactamase inhibitor BLI-489
Summary of the method: (§3)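 Streptococci were tested by CLSI broth microdilution in Mueller-Hinton II broth plus 5% lysed horse blood. Piperacillin dilutions contained a constant 4 μg/ml BLI-489. Inoculum was 10^5 CFU/ml, incubated 18 to 22 h at 35°C in air. MIC was the lowest concentration with no visible growth.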

Proteus vulgaris = assay: Antimicrobial activity against Proteus vulgaris clinical isolate after 18 to 22 hrs by broth microdilution method in presence of beta-lactamase inhibitor Tazobactam; summary of the method: as §1
Escherichia coli [8] = assay: Antimicrobial activity against class A extended spectrum beta-lactamase- and class D OXA- producing Escherichia coli clinical isolate after 18 to 22 hrs by broth microdilution method in presence of beta-lactamase inhibitor BLI-489; summary of the method: as §2
Burkholderia cepacia = assay: Antimicrobial activity against Burkholderia cepacia clinical isolate after 18 to 22 hrs by broth microdilution method in presence of beta-lactamase inhibitor Tazobactam
Summary of the method: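 Piperacillin-tazobactam was tested on recent clinical isolates by CLSI broth microdilution in Mueller-Hinton II broth, with tazobactam at constant 4 μg/ml. Wells held 10^5 CFU/ml and were incubated 18 to 22 h at 35°C in ambient air. MIC was the lowest concentration with no growth visible to the unaided eye.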

Streptococcus agalactiae = assay: Antimicrobial activity against Streptococcus agalactiae clinical isolate after 18 to 22 hrs by broth microdilution method in presence of beta-lactamase inhibitor BLI-489; summary of the method: as §3
Bacteroides fragilis = assay: Antimicrobial activity against Bacteroides fragilis clinical isolate after 18 to 22 hrs by broth microdilution method
Serratia marcescens [9] = assay: Antimicrobial activity against AmpC beta-lactamase-producing Serratia marcescens clinical isolate after 18 to 22 hrs by broth microdilution method in presence of beta-lactamase inhibitor BLI-489
Summary of the method: (§4)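 CLSI broth microdilution in Mueller-Hinton II broth. Piperacillin serial dilutions were combined with BLI-489 held constant at 4 μg/ml. Inoculum was 10^5 CFU/ml. Plates were incubated 18 to 22 h at 35°C in ambient air. MIC was the lowest concentration completely inhibiting growth seen by the unaided eye. Piperacillin-tazobactam interpretive criteria were applied.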

Klebsiella pneumoniae = assay: Antimicrobial activity against AmpC- producing Klebsiella pneumoniae clinical isolate after 18 to 22 hrs by broth microdilution method in presence of beta-lactamase inhibitor BLI-489; summary of the method: as §4
Staphylococcus aureus [10] = assay: Antimicrobial activity against methicillin-resistant Staphylococcus aureus clinical isolate after 18 to 22 hrs by broth microdilution method in presence of beta-lactamase inhibitor BLI-489
Summary of the method: (§5)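 CLSI broth microdilution in Mueller-Hinton II broth. Antibiotic in serial dilution with the β-lactamase inhibitor held at a constant 4 μg/ml. Inoculum 10^5 CFU/ml. Incubated 18 to 22 h at 35°C in ambient air.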

Enterococcus faecium = assay: Antimicrobial activity against vancomycin-resistant Enterococcus faecium clinical isolate after 18 to 22 hrs by broth microdilution method in presence of beta-lactamase inhibitor Tazobactam; summary of the method: as §5
Escherichia coli [11] = assay: Antimicrobial activity against Escherichia coli clinical isolate after 18 to 22 hrs by broth microdilution method in presence of beta-lactamase inhibitor BLI-489; summary of the method: as §2

CCN1CCN(C(=O)N[C@@H](C(=O)N[C@@H]2C(=O)N3[C@@H]2SC(C)(C)[C@@H]3C(=O)O)c2ccccc2)C(=O)C1=O [PIPERACILLIN]
MIC50 (Streptococcus pneumoniae [1]): 2 mg/L
MIC90 (Streptococcus pneumoniae [1]): 4 mg/L
MIC50 (Enterococcus hirae): 4 mg/L
MIC90 (Enterococcus hirae): 16 mg/L
MIC50 (Streptococcus pneumoniae [2]): 0.25 mg/L
MIC90 (Streptococcus pneumoniae [2]): 1 mg/L
MIC50 (Serratia marcescens [3]): 1 mg/L
MIC90 (Serratia marcescens [3]): 4 mg/L
MIC50 (Streptococcus pyogenes [4]): 0.03 mg/L
MIC90 (Streptococcus pyogenes [4]): 0.06 mg/L
MIC50 [5]: 0.06 mg/L
MIC90 [5]: 0.25 mg/L
MIC50 (Staphylococcus aureus [6]): 1 mg/L
MIC90 (Staphylococcus aureus [6]): 2 mg/L
MIC (Streptococcus pyogenes [7]): ≤ 0.004 mg/L
MIC50 (Streptococcus pyogenes [7]): ≤ 0.004 mg/L
MIC90 (Streptococcus pyogenes [7]): ≤ 0.004 mg/L
MIC50 (Proteus vulgaris): 0.5 mg/L
MIC90 (Proteus vulgaris): 2 mg/L
MIC (Escherichia coli [8]): 2 mg/L
MIC50 (Escherichia coli [8]): 2 mg/L
MIC90 (Escherichia coli [8]): 16 mg/L
MIC50 (Burkholderia cepacia): 4 mg/L
MIC90 (Burkholderia cepacia): 64 mg/L
MIC50 (Streptococcus agalactiae): ≤ 0.004 mg/L
MIC90 (Streptococcus agalactiae): 0.03 mg/L
MIC50 (Bacteroides fragilis): 8 mg/L (≈ 15.5 µM)
MIC90 (Bacteroides fragilis): > 128 mg/L
MIC50 (Serratia marcescens [9]): 2 mg/L
MIC90 (Serratia marcescens [9]): 8 mg/L
MIC50 (Klebsiella pneumoniae): 16 mg/L
MIC90 (Klebsiella pneumoniae): > 128 mg/L
MIC50 (Staphylococcus aureus [10]): 32 mg/L
MIC (Enterococcus faecium): > 128 mg/L
MIC50 (Enterococcus faecium): > 128 mg/L
MIC50 (Escherichia coli [11]): 64 mg/L
MIC90 (Escherichia coli [11]): 128 mg/L
